# From ChEMBL document CHEMBL4152204, “Discovery of N-hydroxy-3-alkoxybenzamides as direct acid sphingomyelinase inhibitors using a ligand-based pharmacophore model” (Eur J Med Chem, 2018)
# Activity calls are given as the source filed them. The calls are words filed in the database; no cut-off is given here.
# What was measured:
# NIH3T3 [1] = experiment: Inhibition of LPS-induced IL-8 production in mouse NIH/3T3 cells preincubated for 20 hrs followed by LPS-stimulation and measured after 6 hrs by ELISA; assay type: functional, cell-based
# In short: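 NIH3T3 cells (DMEM, 10% FBS) seeded at 2*10⁵ per well overnight, inhibitor 20 h, then LPS to 50 ng/mL for a further 6 h; IL-6 or IL-8 measured by ELISA; compared with LPS-only and control groups.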
# [2] = biological target: T1, Sphingomyelin phosphodiesterase (Mus musculus) (UniProt Q04519); experiment: Inhibition of acid sphingomyelinase in mouse NIH/3T3 cells assessed as ceramide levels at 5 uM after 20 hrs by LC-MS/MS analysis relative to control; assay type: cell-based
# T1 sequence (whole entry): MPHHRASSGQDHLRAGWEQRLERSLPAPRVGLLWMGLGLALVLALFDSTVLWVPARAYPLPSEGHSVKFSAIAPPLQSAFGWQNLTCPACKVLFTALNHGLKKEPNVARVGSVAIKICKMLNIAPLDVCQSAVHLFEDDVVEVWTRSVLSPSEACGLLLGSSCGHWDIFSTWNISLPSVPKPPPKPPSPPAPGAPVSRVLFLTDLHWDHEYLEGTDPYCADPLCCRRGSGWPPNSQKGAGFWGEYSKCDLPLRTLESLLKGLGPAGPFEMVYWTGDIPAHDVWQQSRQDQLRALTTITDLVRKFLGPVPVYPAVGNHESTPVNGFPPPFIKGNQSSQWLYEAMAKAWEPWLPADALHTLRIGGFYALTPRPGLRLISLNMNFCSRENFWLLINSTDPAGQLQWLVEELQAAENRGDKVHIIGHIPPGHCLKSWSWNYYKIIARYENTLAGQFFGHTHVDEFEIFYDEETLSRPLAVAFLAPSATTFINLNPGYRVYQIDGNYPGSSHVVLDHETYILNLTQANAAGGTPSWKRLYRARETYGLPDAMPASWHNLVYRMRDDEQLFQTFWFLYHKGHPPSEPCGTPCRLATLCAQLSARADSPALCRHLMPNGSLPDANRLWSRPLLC
# In short: (§1)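 NIH3T3 cells in DMEM with 10% FBS, 37 °C, 5% CO₂; at 90% confluence given fresh medium plus inhibitor (5, 10, 20 µM) for 20 h; total ceramides and sphingomyelin quantified by LC-MS-MS versus untreated control; mean ± SD of three independent experiments, Student's t-test.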
# NIH3T3 [3] = experiment: Cytotoxicity against mouse NIH/3T3 cells after 24 hrs by MTT assay; assay type: cell-based; conditions: NIH3T3, 24 h
# [4] = biological target: T1, Sphingomyelin phosphodiesterase (Mus musculus); experiment: Inhibition of acid sphingomyelinase in mouse NIH/3T3 cells assessed as decrease in ceramide levels after 20 hrs by LC-MS/MS analysis; assay type: cell-based; in short: as §1
# [5] = biological target: T1, Sphingomyelin phosphodiesterase (Mus musculus); experiment: Inhibition of acid sphingomyelinase in mouse NIH/3T3 cells assessed as increase in […] level at 10 uM after 20 hrs by LC-MS/MS analysis relative to control; assay type: cell-based; parameters: scale not given: the % may be the effect or the level left; in short: as §1
# NIH3T3 [6] = experiment: Cytoprotective activity against UV-induced apoptosis in mouse NIH/3T3 cells assessed as necrotic cells at 40 uM preincubated for 20 hrs followed by UV irradiation for 5 mins and measured after 24 hrs by flow cytometric analysis (reference value: 1.5%); assay type: functional
# NIH3T3 [7] = experiment: Cytoprotective activity against UV-induced apoptosis in mouse NIH/3T3 cells assessed as viable cells at 60 uM preincubated for 20 hrs followed by UV irradiation for 5 mins and measured after 24 hrs by flow cytometric analysis (reference value: 12.6%); assay type: functional; conditions: NIH3T3, light or radiation study, read-out: Activity
# NIH3T3 [8] = experiment: Cytoprotective activity against UV-induced apoptosis in mouse NIH/3T3 cells assessed as necrotic cells preincubated for 20 hrs followed by UV irradiation for 5 mins and measured after 24 hrs by flow cytometric analysis; assay type: functional, cell-based
# In short: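 NIH3T3 cells grown in DMEM plus 10% FBS at 37 °C and 5% CO₂, seeded in 6-well plates and left overnight. Inhibitor (0–60 µM, DMSO solvent) added for 20 h. Medium replaced, then UV at peak 315 nm, 0.29 mW/cm² for 5 min. Cells kept with inhibitor 24 h more before flow cytometry by quadrant regions. Untreated, unirradiated cells served as control. Three independent experiments.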
# NIH3T3 [9] = experiment: Cytoprotective activity against UV-induced apoptosis in mouse NIH/3T3 cells assessed as necrotic cells at 20 uM preincubated for 20 hrs followed by UV irradiation for 5 mins and measured after 24 hrs by flow cytometric analysis (reference value: 1.5%); assay type: functional
# [10] = biological target: T1, Sphingomyelin phosphodiesterase (Mus musculus); experiment: Inhibition of acid sphingomyelinase in mouse NIH/3T3 cells assessed as increase in […] level at 20 uM after 20 hrs by LC-MS/MS analysis relative to control; assay type: cell-based; parameters: scale not given: the % may be the effect or the level left; in short: as §1
# NIH3T3 [11] = experiment: Cytoprotective activity against UV-induced apoptosis in mouse NIH/3T3 cells assessed as early apoptotic cells at 60 uM preincubated for 20 hrs followed by UV irradiation for 5 mins and measured after 24 hrs by flow cytometric analysis (reference value: 79.5%); assay type: functional
# [12] = biological target: T2, Sphingomyelin phosphodiesterase 2 (Homo sapiens) (UniProt O60906); experiment: Inhibition of neutral sphingomyelinase (unknown origin) assessed as reduction in NBD-ceramide release at 100 uM by TLC based fluorescence assay
# T2 sequence (whole entry): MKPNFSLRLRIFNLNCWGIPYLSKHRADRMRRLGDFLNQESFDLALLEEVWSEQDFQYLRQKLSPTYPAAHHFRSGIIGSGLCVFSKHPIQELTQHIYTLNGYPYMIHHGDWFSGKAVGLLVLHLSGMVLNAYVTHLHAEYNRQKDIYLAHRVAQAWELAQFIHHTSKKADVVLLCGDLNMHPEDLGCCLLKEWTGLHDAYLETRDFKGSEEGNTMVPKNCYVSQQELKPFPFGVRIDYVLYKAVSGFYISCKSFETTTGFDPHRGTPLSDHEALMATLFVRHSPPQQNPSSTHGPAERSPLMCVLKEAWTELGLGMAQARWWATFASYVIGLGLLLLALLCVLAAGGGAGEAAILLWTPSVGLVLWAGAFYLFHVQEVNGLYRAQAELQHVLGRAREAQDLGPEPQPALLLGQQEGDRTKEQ
# [13] = biological target: T1, Sphingomyelin phosphodiesterase (Mus musculus); experiment: Inhibition of acid sphingomyelinase in mouse NIH/3T3 cells assessed as ceramide levels at 10 uM after 20 hrs by LC-MS/MS analysis relative to control; assay type: cell-based; in short: as §1
# NIH3T3 [14] = experiment: Cytoprotective activity against UV-induced apoptosis in mouse NIH/3T3 cells assessed as viable cells at 20 uM preincubated for 20 hrs followed by UV irradiation for 5 mins and measured after 24 hrs by flow cytometric analysis (reference value: 12.6%); assay type: functional; conditions: NIH3T3, light or radiation study, read-out: Activity
# [15] = biological target: T1, Sphingomyelin phosphodiesterase (Mus musculus); experiment: Inhibition of acid sphingomyelinase in mouse NIH/3T3 cells assessed as ceramide levels at 20 uM after 20 hrs by LC-MS/MS analysis relative to control; assay type: cell-based; in short: as §1
# NIH3T3 [16] = experiment: Cytoprotective activity against UV-induced apoptosis in mouse NIH/3T3 cells assessed as viable cells at 40 uM preincubated for 20 hrs followed by UV irradiation for 5 mins and measured after 24 hrs by flow cytometric analysis (reference value: 12.6%); assay type: functional; conditions: NIH3T3, light or radiation study, read-out: Activity
# NIH3T3 [17] = experiment: Cytoprotective activity against UV-induced apoptosis in mouse NIH/3T3 cells assessed as viable cells at 10 uM preincubated for 20 hrs followed by UV irradiation for 5 mins and measured after 24 hrs by flow cytometric analysis (reference value: 12.6%); assay type: functional; conditions: NIH3T3, light or radiation study, read-out: Activity
# [18] = biological target: T1, Sphingomyelin phosphodiesterase (Mus musculus); experiment: Inhibition of acid sphingomyelinase in mouse NIH/3T3 cells assessed as increase in […] level at 5 uM after 20 hrs by LC-MS/MS analysis relative to control; assay type: cell-based; parameters: scale not given: the % may be the effect or the level left; in short: as §1
smiles,measurement,setting,value
CCCCCCCCCCOc1cc(C(=O)NO)ccc1OC,inhibition,NIH3T3 [1],Dose-dependent effect
same,inhibition,[2],26.1%
same,IC50,NIH3T3 [3],51.4 µM
same,inhibition,[4],Dose-dependent effect
same,Activity,[5],36.4%
same,Activity,NIH3T3 [6],0.1%
same,viability at 60 µM,NIH3T3 [7],36.2%
same,Activity,NIH3T3 [8],Dose-dependent effect
same,Activity,NIH3T3 [9],0.2%
same,Activity,[10],37.5%
same,Activity,NIH3T3 [11],55.7%
same,inhibition,[12],inactive
same,inhibition,[13],37%
same,viability at 20 µM,NIH3T3 [14],54.7%
same,inhibition,[15],42.6%
same,viability at 40 µM,NIH3T3 [16],50.9%
same,viability at 10 µM,NIH3T3 [17],46.9%
same,Activity,[18],31.9%
